Here are results for 17 molecules from ChEMBL document CHEMBL4007421, “Discovery and Preclinical Characterization of 3-((4-(4-Chlorophenyl)-7-fluoroquinoline-3-yl)sulfonyl)benzonitrile, a Novel Non-acetylenic Metabotropic Glutamate Receptor 5 (mGluR5) Negative Allosteric Modulator for Psychiatric Indications” (J Med Chem, 2017).

SMILES strings stand for the structures.

Metabotropic glutamate receptor 5, sequence (P41594 whole entry): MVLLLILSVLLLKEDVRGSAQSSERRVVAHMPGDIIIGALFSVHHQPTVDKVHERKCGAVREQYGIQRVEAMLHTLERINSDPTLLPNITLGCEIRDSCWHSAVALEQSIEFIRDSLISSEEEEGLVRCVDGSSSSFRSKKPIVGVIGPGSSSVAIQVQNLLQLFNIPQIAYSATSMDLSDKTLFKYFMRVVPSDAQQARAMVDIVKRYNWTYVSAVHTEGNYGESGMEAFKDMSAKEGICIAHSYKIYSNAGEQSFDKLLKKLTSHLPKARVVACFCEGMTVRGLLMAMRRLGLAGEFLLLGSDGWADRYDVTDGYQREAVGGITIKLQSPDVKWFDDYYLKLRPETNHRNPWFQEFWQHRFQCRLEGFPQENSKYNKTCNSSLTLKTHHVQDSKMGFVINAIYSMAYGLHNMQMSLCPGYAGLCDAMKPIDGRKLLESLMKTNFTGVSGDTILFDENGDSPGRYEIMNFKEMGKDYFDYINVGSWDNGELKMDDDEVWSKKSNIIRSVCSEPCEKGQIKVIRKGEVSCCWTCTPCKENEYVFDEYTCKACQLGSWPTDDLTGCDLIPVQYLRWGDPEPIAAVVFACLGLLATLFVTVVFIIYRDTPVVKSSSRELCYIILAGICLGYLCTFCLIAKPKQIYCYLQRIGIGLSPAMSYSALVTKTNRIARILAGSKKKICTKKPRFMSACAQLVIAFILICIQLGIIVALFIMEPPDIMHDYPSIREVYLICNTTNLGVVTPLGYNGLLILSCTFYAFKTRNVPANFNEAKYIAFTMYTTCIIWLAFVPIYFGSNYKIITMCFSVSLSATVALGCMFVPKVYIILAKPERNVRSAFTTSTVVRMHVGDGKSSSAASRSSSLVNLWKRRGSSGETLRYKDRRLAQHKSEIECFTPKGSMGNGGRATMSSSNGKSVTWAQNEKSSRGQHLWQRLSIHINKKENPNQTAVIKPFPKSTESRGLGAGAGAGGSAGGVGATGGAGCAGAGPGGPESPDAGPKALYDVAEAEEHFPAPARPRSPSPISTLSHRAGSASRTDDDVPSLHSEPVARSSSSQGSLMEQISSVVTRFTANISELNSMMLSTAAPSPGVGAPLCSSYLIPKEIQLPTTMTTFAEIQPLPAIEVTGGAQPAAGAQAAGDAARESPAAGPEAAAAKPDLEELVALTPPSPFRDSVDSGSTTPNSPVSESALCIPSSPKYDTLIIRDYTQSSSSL

The first series relates to Liver. As to the kind of experiment: Intrinsic clearance in rat liver microsomes at 2.5 uM assessed per gram of liver. Format: ADME, microsome.
Settings: not given
A general note: Liver microsomes are a subcellular fraction often used to study metabolism.
For `N#Cc1ccc2ncc(S(=O)(=O)c3ccc(F)cc3)c(-c3ccc(Cl)cc3)c2c1`, the CLint stood at 0.04 mL/min/g.
For the molecule `O=S(=O)(c1ccc(F)cc1)c1cnc2ccc(Cl)cc2c1-c1ccc(Cl)cc1`, the CLint amounted to 0.2 mL/min/g.
Same read-out and setting: the result for `Cc1cccc(C#Cc2ccccc2)n1` reads 0.19 mL/min/g; that for `O=S(=O)(c1ccc(F)cc1)c1cnc2c(F)cc(Cl)cc2c1-c1ccc(Cl)cc1`, 0.09 mL/min/g; that for `Cc1ccc(S(=O)(=O)c2cnc3ccccc3c2-c2ccc(Cl)cc2)cc1`, 17.5 mL/min/g.
In turn, `O=S(=O)(c1ccc(F)c(F)c1)c1cnc2c(F)cccc2c1-c1ccc(Cl)cc1` gave a CLint of 0.2 mL/min/g.
Same read-out and setting: the result for `O=S(=O)(c1ccc(F)cc1)c1cnc2cc(F)c(Cl)cc2c1-c1ccc(Cl)cc1` reads 0.34 mL/min/g; that for `N#Cc1ccc2c(-c3ccc(Cl)cc3)c(S(=O)(=O)c3ccc(F)cc3)cnc2c1`, 0.01 mL/min/g.
On to `O=S(=O)(c1ccc(F)cc1)c1cnc2cc(Cl)c(F)cc2c1-c1ccc(Cl)cc1`, for which the CLint came to 0.57 mL/min/g.

A further series concerns Liver. Put plainly: Intrinsic clearance in human liver microsomes at 2.5 uM assessed per gram of liver. It is filed as ADME, microsome.
Settings: not given
On to `N#Cc1ccc2ncc(S(=O)(=O)c3ccc(F)cc3)c(-c3ccc(Cl)cc3)c2c1`, for which the CLint came out at 0.01 mL/min/g.
Turning to `O=S(=O)(c1ccc(F)cc1)c1cnc2ccc(Cl)cc2c1-c1ccc(Cl)cc1`, the CLint came to 0.01 mL/min/g.
On the same count and under the same terms, the result for `Cc1cccc(C#Cc2ccccc2)n1` reads 1.61 mL/min/g; that for `O=S(=O)(c1ccc(F)cc1)c1cnc2c(F)cc(Cl)cc2c1-c1ccc(Cl)cc1`, 0.01 mL/min/g.
The molecule `Cc1ccc(S(=O)(=O)c2cnc3ccccc3c2-c2ccc(Cl)cc2)cc1` came in with a CLint of 2.12 mL/min/g.
Still for that read-out and setting: the same measure for `O=S(=O)(c1ccc(F)c(F)c1)c1cnc2c(F)cccc2c1-c1ccc(Cl)cc1`: 0.28 mL/min/g; for `O=S(=O)(c1ccc(F)cc1)c1cnc2cc(F)c(Cl)cc2c1-c1ccc(Cl)cc1`: 0.01 mL/min/g.
Same read-out and setting: the same measure for `N#Cc1ccc2c(-c3ccc(Cl)cc3)c(S(=O)(=O)c3ccc(F)cc3)cnc2c1`: 0.01 mL/min/g; for `COc1cccc(-c2c(S(=O)(=O)c3ccc(F)cc3)cnc3c(F)cccc23)c1`: 2.23 mL/min/g; for `O=S(=O)(c1ccc(F)c(Cl)c1)c1cnc2c(F)cccc2c1-c1ccccc1F`: 1.39 mL/min/g.
The same measure, in the same setting: the same measure for `COc1cccc(-c2c(S(=O)(=O)c3cc(F)cc(F)c3)cnc3cc(F)ccc23)c1`: 1.81 mL/min/g; for `O=S(=O)(c1ccc(F)c(F)c1)c1cnc2c(F)cccc2c1-c1ccc(F)cc1`: 0.78 mL/min/g.
In the case of `O=S(=O)(c1ccc(F)c(Cl)c1)c1cnc2c(F)cccc2c1-c1cccc(Cl)c1`, the CLint turned out to be 0.18 mL/min/g.
Take `O=S(=O)(c1ccc(F)cc1)c1cnc2cc(Cl)c(F)cc2c1-c1ccc(Cl)cc1`: the CLint was determined as 0.01 mL/min/g.
The same measure, in the same setting: the result for `COc1ccc(S(=O)(=O)c2cnc3c(F)cccc3c2-c2ccc(Cl)cc2)cc1` reads 1.05 mL/min/g; that for `O=S(=O)(c1ccc(F)c(F)c1)c1cnc2cc(F)ccc2c1-c1cccc(Cl)c1`, 0.38 mL/min/g; that for `Cc1ccc(S(=O)(=O)c2cnc3c(F)cccc3c2-c2ccc(Cl)cc2)cc1F`, 2.2 mL/min/g.

In a further series the target is Metabotropic glutamate receptor 5 (Rattus norvegicus) (UniProt P31424). Put plainly: Displacement of [3H]M-MPEP from rat mGluR5 expressed in rat cerebrocortical membrane at 1 uM after 60 mins relative to control. It is filed as cell membranes.
Metabotropic glutamate receptor 5 (Rattus norvegicus), sequence (P31424 21-1203 limits assumed): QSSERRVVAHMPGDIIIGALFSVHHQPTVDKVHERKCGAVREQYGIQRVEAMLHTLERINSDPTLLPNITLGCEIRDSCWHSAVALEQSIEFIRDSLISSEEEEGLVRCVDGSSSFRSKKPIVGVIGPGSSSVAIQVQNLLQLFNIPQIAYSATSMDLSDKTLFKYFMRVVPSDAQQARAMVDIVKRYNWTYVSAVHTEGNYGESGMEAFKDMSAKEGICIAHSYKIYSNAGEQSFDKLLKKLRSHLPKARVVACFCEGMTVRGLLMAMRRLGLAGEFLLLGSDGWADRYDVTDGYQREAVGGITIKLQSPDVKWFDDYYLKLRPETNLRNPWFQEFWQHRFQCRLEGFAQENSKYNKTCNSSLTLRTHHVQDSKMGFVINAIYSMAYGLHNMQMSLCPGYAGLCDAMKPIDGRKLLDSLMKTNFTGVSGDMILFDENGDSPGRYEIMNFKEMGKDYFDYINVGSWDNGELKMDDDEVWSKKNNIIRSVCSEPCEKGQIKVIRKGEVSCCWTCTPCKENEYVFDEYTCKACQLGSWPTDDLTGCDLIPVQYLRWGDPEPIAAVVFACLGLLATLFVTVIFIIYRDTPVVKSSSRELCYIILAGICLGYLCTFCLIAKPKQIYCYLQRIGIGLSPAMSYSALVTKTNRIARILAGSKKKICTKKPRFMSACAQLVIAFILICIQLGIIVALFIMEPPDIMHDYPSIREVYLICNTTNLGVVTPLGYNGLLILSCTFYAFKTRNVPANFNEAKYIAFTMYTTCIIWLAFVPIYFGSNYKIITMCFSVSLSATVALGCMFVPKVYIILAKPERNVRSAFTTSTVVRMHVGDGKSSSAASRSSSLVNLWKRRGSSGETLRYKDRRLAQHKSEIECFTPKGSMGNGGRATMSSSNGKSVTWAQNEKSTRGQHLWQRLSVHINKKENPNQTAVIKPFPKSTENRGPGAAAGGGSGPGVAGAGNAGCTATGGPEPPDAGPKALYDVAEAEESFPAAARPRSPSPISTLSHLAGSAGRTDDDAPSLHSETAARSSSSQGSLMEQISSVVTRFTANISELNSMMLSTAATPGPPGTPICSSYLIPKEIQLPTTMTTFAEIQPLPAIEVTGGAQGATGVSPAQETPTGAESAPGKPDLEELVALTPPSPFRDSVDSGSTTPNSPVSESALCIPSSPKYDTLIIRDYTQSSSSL
Settings: not given
Background: In a radioligand displacement assay an active substance lowers the binding of a labelled ligand.
In turn, `N#Cc1ccc2ncc(S(=O)(=O)c3ccc(F)cc3)c(-c3ccc(Cl)cc3)c2c1` returned an inhibition of 39.7%.
On the same count and under the same terms, the result for `O=S(=O)(c1ccc(F)cc1)c1cnc2ccc(Cl)cc2c1-c1ccc(Cl)cc1` reads 58.3%; that for `O=S(=O)(c1ccc(F)cc1)c1cnc2c(F)cc(Cl)cc2c1-c1ccc(Cl)cc1`, 19%; that for `O=S(=O)(c1ccc(F)cc1)c1cnc2cc(F)c(Cl)cc2c1-c1ccc(Cl)cc1`, 43.7%.
With `N#Cc1ccc2c(-c3ccc(Cl)cc3)c(S(=O)(=O)c3ccc(F)cc3)cnc2c1`, the inhibition was 8.7%.
Same read-out and setting: the result for `O=S(=O)(c1ccc(F)cc1)c1cnc2cc(Cl)c(F)cc2c1-c1ccc(Cl)cc1` reads 48%.

Another series has as its target Metabotropic glutamate receptor 5 (Homo sapiens, UniProt P41594). Put plainly: Negative allosteric modulation of human mGluR5a expressed in CHO cells assessed as reduction in DHPG-induced cytosolic Ca2+ influx after 10 to 20 mins by fluo-4/AM-dye based fluorometric analysis. It is filed as functional, cell-based.
Settings: not given
Regarding `O=S(=O)(c1ccc(F)c(F)c1)c1cnc2c(F)cccc2c1-c1ccc(Cl)cc1`, the 50% inhibitory concentration (IC50) turned out to be 13 nM.

The next series relates to Rattus norvegicus. As to the kind of experiment: Anxiolytic activity in ip dosed Wistar rat assessed as increase in water drinking time during punished period administered as suspension by Vogel punished drinking conflict test. The settings on record: read-out: MED. It is filed as functional. The essentials:
(§1)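 Vogel punished-drinking test in rats, single i.p. or p.o. dose as suspension in 5% Tween 80; plasma sampled ~45 min after i.p. or ~75 min after p.o. dosing.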
Regarding `Cc1cccc(C#Cc2ccccc2)n1`, the minimal effective dose is 3 mg/kg.
On to `O=S(=O)(c1ccc(F)c(F)c1)c1cnc2c(F)cccc2c1-c1ccc(Cl)cc1`, for which the minimal effective dose came out at 3 mg/kg.

Tested on in the next series: not listed separately
Put plainly: Plasma concentration in ip dosed Wistar rat at anxiolytic MED administered as suspension after 45 mins during Vogel punished drinking conflict test. It is filed as ADME, organism-based.
Settings: not given
In outline: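 Vehicle was a suspension containing 5% Tween 80, given i.p. at the Vogel minimum effective dose. Plasma was sampled about 45 min after dosing, right after the Vogel punished drinking test.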
With `O=S(=O)(c1ccc(F)c(F)c1)c1cnc2c(F)cccc2c1-c1ccc(Cl)cc1`, the concentration at 0.75 h amounted to 59.7 nM.

Another series has as its system Rattus norvegicus. Put plainly: Anxiolytic activity in po dosed Wistar rat assessed as increase in water drinking time during punished period administered as suspension by Vogel punished drinking conflict test. Format: functional. The settings on record: read-out: MED. In outline:
as §1
On to `Cc1cccc(C#Cc2ccccc2)n1`, for which the minimal effective dose stood at 3 mg/kg.
The same measure, in the same setting: the result for `O=S(=O)(c1ccc(F)c(F)c1)c1cnc2c(F)cccc2c1-c1ccc(Cl)cc1` reads greater than 30 mg/kg.

A further series deals with Plasma. As to the kind of experiment: Plasma concentration in Wistar rat at 30 mg/kg, po administered as single dose. The settings on record: in vivo. Format: ADME, organism-based.
For the molecule `O=S(=O)(c1ccc(F)c(F)c1)c1cnc2c(F)cccc2c1-c1ccc(Cl)cc1`, the concentration was determined as 196 nM.

As usually defined, the inhibition is the drop in the measured response relative to a control, in per cent. Read a high inhibition as a response far below the control. What is called IC50 is the point on the concentration scale where inhibition reaches its midpoint.
